We go through one compound from ChEMBL document CHEMBL4152184, “NB 06: From a simple lysosomotropic aSMase inhibitor to tools for elucidating the role of lysosomes in signaling apoptosis and LPS-induced inflammation” (Eur J Med Chem, 2018).

Each structure is given as a SMILES string. Calls of active or inactive are those of the source. The rule behind the calls is not given here.

In assay [1] the test system is MONO-MAC-6. In words: Upregulation of IL23A mRNA expression level in human MONO-MAC-6 cells at 5 uM incubated for 30 mins measured after 1 hr by qRT-PCR method relative to control. Type of assay: functional. On the technique in general: Quantitative PCR measures a nucleic acid by following its amplification.
Assay [2] deals with MONO-MAC-6. Put plainly: Downregulation of PTX3 mRNA expression level in human MONO-MAC-6 cells at 5 uM incubated for 30 mins measured after 6 hrs by oligonucleotide array hybridization assay relative to control. Type of assay: functional. The method in brief:
(§1)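 Total RNA was isolated, transcribed and labeled with DY-647 dye, then co-hybridized with DY-548-labeled cDNA from untreated cells on an inflammation oligonucleotide chip (780 gene probes). Differential expression >1.5 was taken as significant.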

In assay [3] the test system is MONO-MAC-6. Put plainly: Upregulation of CXCL2 mRNA expression level in LPS-stimulated human MONO-MAC-6 cells at 5 uM preincubated for 30 mins followed by LPS stimulation measured after 4 hrs by qRT-PCR method (reference value: 16.41). Type of assay: functional.
Assay [4] has as its target T1, Acid ceramidase (Homo sapiens) (UniProt Q13510).
T1 sequence (whole entry): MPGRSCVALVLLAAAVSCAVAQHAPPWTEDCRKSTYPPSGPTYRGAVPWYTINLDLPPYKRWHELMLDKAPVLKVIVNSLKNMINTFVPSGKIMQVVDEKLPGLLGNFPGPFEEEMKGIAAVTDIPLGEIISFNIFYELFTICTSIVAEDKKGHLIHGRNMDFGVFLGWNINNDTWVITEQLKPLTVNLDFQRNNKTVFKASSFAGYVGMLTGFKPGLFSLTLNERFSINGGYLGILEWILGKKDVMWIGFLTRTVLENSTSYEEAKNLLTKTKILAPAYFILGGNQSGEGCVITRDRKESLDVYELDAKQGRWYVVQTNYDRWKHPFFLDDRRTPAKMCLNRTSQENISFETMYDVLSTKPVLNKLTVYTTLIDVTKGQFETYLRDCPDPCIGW
Put plainly: Inhibition of TNFalpha-stimulated acid ceramidase in human PBMC assessed as ratio of C24:1-ceramide/lipid phosphate level at 10 uM preincubated for 30 mins followed by TNFalpha stimulation measured after 4 hrs by HPLC method (reference value: 3.05). Type of assay: cell-based. The method in brief: (§2)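 Human macrophages from primary culture were preincubated 30 min with 10 µM compound. They were then stimulated 4 h with mmLDL (54 µg/mL), TNFalpha (3 ng/mL) or exogenous C6-ceramide (10 µM), or left unstimulated. Individual ceramide species (C16 and C24:1) were quantified in the cell lipid extracts.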

The subject of assay [5] is MONO-MAC-6. In words: Upregulation of CCL20 mRNA expression level in LPS-stimulated human MONO-MAC-6 cells at 5 uM preincubated for 30 mins followed by LPS stimulation measured after 2 hrs by oligonucleotide array hybridization assay (reference value: 2.87). The format is functional.
Assay [6] deals with MONO-MAC-6. In words: Downregulation of CXCL2 mRNA expression level in human MONO-MAC-6 cells at 5 uM incubated for 30 mins measured after 6 hrs by oligonucleotide array hybridization assay relative to control. The format is functional. The essentials:
as §1

Assay [7] has as its system MONO-MAC-6. In words: Upregulation of CXCL10 mRNA expression level in LPS-stimulated human MONO-MAC-6 cells at 5 uM preincubated for 30 mins followed by LPS stimulation measured after 6 hrs by oligonucleotide array hybridization assay (reference value: 1.57). Type of assay: functional.
The test system of assay [8] is MONO-MAC-6. Put plainly: Downregulation of IL-6 mRNA expression level in human MONO-MAC-6 cells at 5 uM incubated for 30 mins measured after 6 hrs by qRT-PCR method relative to control. Type of assay: functional.
In assay [9] the test system is MONO-MAC-6. Put plainly: Upregulation of ICAM1 mRNA expression level in human MONO-MAC-6 cells at 5 uM incubated for 30 mins measured after 1 hr by oligonucleotide array hybridization assay relative to control. The format is functional.
A further assay deals with PBMC. Put plainly: Inhibition of mmLDL-stimulated apoptosis in human PBMC assessed as apoptotic cells at 2 uM preincubated for 30 mins followed by mmLDL stimulation measured after 4 hrs by YO-PRO-1/Hoechst 33342 staining based assay (reference value: 100%). Type of assay: functional. Set-up: scale not given: the % may be the effect or the level left. The method in brief: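 PBMC pre-incubated 30 min with 2 μM compound, then stimulated with mmLDL (27 μg/mL; line 5) or TNFalpha (3 ng/mL; line 1) for 4 h. Apoptotic cells stained with YO-PRO-1 and all cells with Hoechst 33342. Each plate had control, stimulus, compound alone and compound plus stimulus; n = 3. Values are on a 0% (untreated control, corrected for spontaneous apoptosis) to 100% (stimulus alone) scale; means ± SE.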

The subject of assay [10] is MONO-MAC-6. Put plainly: Downregulation of IL-6 mRNA expression level in human MONO-MAC-6 cells at 5 uM incubated for 30 mins measured after 4 hrs by qRT-PCR method relative to control. The format is functional.
The test system of assay [11] is MONO-MAC-6. In words: Downregulation of CXCL2 mRNA expression level in human MONO-MAC-6 cells at 5 uM incubated for 30 mins measured after 6 hrs by qRT-PCR method relative to control. Type of assay: functional.
In assay [12] the target is T1, Acid ceramidase (Homo sapiens). Put plainly: Inhibition of mmLDL-stimulated acid ceramidase in human PBMC assessed as ratio of C16-ceramide/lipid phosphate level at 10 uM preincubated for 30 mins followed by mmLDL stimulation measured after 4 hrs by HPLC method (reference value: 0.49). The format is cell-based. The method in brief:
as §2

The target of assay [13] is T2, Sphingomyelin phosphodiesterase (Homo sapiens) (UniProt P17405).
T2 sequence (whole entry): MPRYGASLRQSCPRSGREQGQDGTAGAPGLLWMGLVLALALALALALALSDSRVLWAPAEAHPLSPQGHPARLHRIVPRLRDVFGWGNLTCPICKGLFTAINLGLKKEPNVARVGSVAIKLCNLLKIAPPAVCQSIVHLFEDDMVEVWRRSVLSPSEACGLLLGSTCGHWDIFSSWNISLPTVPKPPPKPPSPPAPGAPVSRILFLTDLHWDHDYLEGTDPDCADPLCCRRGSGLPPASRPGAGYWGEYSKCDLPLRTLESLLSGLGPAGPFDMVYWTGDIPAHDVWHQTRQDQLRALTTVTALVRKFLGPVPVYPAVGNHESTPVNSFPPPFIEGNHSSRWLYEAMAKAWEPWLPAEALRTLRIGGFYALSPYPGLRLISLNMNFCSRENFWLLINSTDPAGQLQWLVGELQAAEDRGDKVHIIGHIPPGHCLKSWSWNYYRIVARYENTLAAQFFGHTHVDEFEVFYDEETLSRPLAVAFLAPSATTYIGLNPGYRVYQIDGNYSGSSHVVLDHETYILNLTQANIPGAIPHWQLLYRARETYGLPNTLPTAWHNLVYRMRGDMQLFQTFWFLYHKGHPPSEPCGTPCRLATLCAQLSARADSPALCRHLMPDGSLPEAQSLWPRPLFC
In words: Inhibition of mmLDL-stimulated acid sphingomyelinase in human PBMC lysates up to 2 uM preincubated for 30 mins followed by mmLDL stimulation measured after 4 hrs by YO-PRO-1/Hoechst 33342 staining based assay.

In assay [14] the target is T1, Acid ceramidase (Homo sapiens). Put plainly: Inhibition of acid ceramidase in human PBMC assessed as ratio of C24:1-ceramide/lipid phosphate level at 10 uM incubated for 30 mins measured after 4 hrs by HPLC method. Type of assay: cell-based. The essentials:
as §2

Assay [15] relates to MONO-MAC-6. In words: Decrease in inflammation-related genes in LPS-stimulated human MONO-MAC-6 cells preincubated for 30 mins followed by LPS stimulation measured after 6 hrs by microarray analysis. The format is functional, cell-based. The essentials:
as §1

For assay [16], the system named is MONO-MAC-6. In words: Upregulation of CXCL2 mRNA expression level in LPS-stimulated human MONO-MAC-6 cells at 5 uM preincubated for 30 mins followed by LPS stimulation measured after 1 hr by oligonucleotide array hybridization assay (reference value: 1.42). The format is functional.

Consider `COc1ccc(CCN(C)CCCn2c3ccccc3c3ccccc32)cc1`, for which the “fold change (FC)” value in the assay on MONO-MAC-6 [1] turned out to be 1.01; with MONO-MAC-6 [2], 3.91; in the assay on MONO-MAC-6 [3], 8.28; in the assay on MONO-MAC-6 [5] it was 2.7; in the assay with MONO-MAC-6 [6], 5.44; in the assay on MONO-MAC-6 [7], 1.12. For the same compound, the “fold change (FC)” value in the assay on MONO-MAC-6 [8] stood at 46.64; in the assay on MONO-MAC-6 [9] it was 1.1; in the assay on MONO-MAC-6 [10], 2.25; in the assay with MONO-MAC-6 [11], 4.71; in the assay with MONO-MAC-6 [16], 1.14. In addition, the Ratio in [4] came out at 1.28; in [12], 0.24; in [14], 8.71. Moreover, the Activity with PBMC is 33 - 49%. Also, the inhibition entry in assay [13] is “inactive”. Moreover, the result in the assay with MONO-MAC-6 [15] was Active.
